Activity calls are given as the source filed them. The rule behind the calls is not given here.
Columns and labels:
Trypanosoma cruzi [1] = assay: Antitrypanosomal activity against Trypanosoma cruzi Tulahuen epimastigote forms incubated for 72 hrs by hemocytometry; assay type: functional, organism-based
In short: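 Epimastigotes grown in MTL medium with 10% inactivated FBS at 28 °C. Compounds were dissolved in DMSO (0.01% v/v) and added at 0.1–100 µM for 72 h. Parasites were counted in a Neubauer chamber. IC50 (50% growth inhibition) was derived by linear regression of Kc values. Values are averages of four determinations.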

Trypanosoma cruzi [2] = assay: (§1) Antitrypanosomal activity against Trypanosoma cruzi Arequipa trypomastigotes infected in BALB/c mouse assessed as reduction in parasitemia level in heart measured during acute phase (days 0 to 40 post infection) at 100 mg/kg, po dosed on alternating days (7 to 15 days post infection) by PCR analysis; assay type: functional, organism-based
Trypanosoma cruzi [3] = assay: Antitrypanosomal activity against Trypanosoma cruzi Tulahuen amastigote forms infected in African green monkey Vero cells incubated for 72 hrs by Giemsa staining based micrscopy; assay type: functional, organism-based
In short: (§2)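 Vero cells (RPMI, 10% inactivated FBS, 37 °C, 5% CO2) were seeded at 1×10^4/well on coverslips and cultured 2 days. They were infected 24 h with metacyclic forms at 10:1. After washing off free parasites, drugs were added at 0.1–100 µM for 72 h. Slides were methanol-fixed and Giemsa-stained; amastigotes were counted in 200 host cells versus untreated. IC50 was calculated.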

[4] = Genotoxicity in Salmonella typhimurium TA100 at 0.03 to 2.25 ug/plate incubated for 48 hrs in presence of liver S9 fraction by Ames test; assay type: toxicity, subcellular; details: salmonella enterica subsp. enterica serovar typhimurium, s9, 48 h
In short: (§3)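 Preincubation Ames assay. […] Top agar with trace histidine/biotin (0.05 mM each) was added and poured onto glucose minimal agar. Plates were incubated 48 h at 37 °C and His+ revertants counted. DMSO was the negative control, with strain-appropriate positive controls. Technical triplicates.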

Trypanosoma cruzi [5] = assay: as §1, with “muscle” for “heart”; assay type: functional, organism-based
Trypanosoma cruzi [6] = assay: Antitrypanosomal activity against Trypanosoma cruzi Arequipa amastigote forms infected in African green monkey Vero cells incubated for 72 hrs by Giemsa staining based micrscopy; assay type: functional, organism-based; in short: as §2
Trypanosoma cruzi [7] = assay: Antitrypanosomal activity against Trypanosoma cruzi SN3 amastigote forms infected in African green monkey Vero cells incubated for 72 hrs by Giemsa staining based micrscopy; assay type: functional, organism-based; in short: as §2
Trypanosoma cruzi [8] = assay: Antitrypanosomal activity against Trypanosoma cruzi Arequipa trypomastigote froms infected in mouse blood incubated for 24 hrs by Neubauer chamber based assay; assay type: functional, organism-based
In short: (§4)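 Mouse blood taken at peak parasitemia (day 7) was diluted with uninfected blood to 4×10^6 trypomastigotes/mL, then 1:2 in RPMI 1640. Drugs from DMSO stocks were added at 1, 10, 25, 50 and 100 µM and incubated 24 h at 4–8 °C. Parasites were counted in a Neubauer chamber in triplicate. IC50 was calculated versus control.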

Trypanosoma cruzi [9] = assay: as §1, with “bone marrow” for “heart”; assay type: functional, organism-based
[10] = target: Superoxide dismutase [Cu-Zn] (Homo sapiens, UniProt P00441); assay: Inhibition of human erythrocyte CuZn-SOD at 100 uM by NBT dye based spectrophotometry
Superoxide dismutase [Cu-Zn], sequence (P00441 whole entry): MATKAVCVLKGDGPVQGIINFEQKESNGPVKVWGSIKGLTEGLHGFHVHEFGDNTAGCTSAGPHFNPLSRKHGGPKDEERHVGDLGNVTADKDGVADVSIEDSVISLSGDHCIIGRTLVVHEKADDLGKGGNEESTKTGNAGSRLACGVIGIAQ
In short: (§5)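 Fe-SOD source: Arequipa epimastigote homogenate (STE buffer pH 7.8, sonication, centrifugation, supernatant; protein by Bradford); CuZn-SOD was commercial human erythrocyte enzyme. Activity was measured as NBT reduction by superoxide in 50 mM potassium phosphate pH 7.8, with compounds at 5 concentrations (1–100 µM). A560 was read before and after 10 min under lamp light with stirring. Three rate determinations; Newman–Keuls test.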

[11] = Genotoxicity in Salmonella typhimurium TA102 at 0.03 to 2.25 ug/plate incubated for 48 hrs in presence of liver S9 fraction by Ames test; assay type: toxicity, subcellular; details: salmonella enterica subsp. enterica serovar typhimurium, s9, 48 h; in short: as §3
Trypanosoma cruzi [12] = assay: Antitrypanosomal activity against Trypanosoma cruzi infected in African green monkey Vero cells assessed as reduction in number of amastigotes per infected cell measured up to 10 days by Giemsa staining based hemocytometry; assay type: functional; details: time day <=10
In short: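 Vero cells infected with metacyclic forms (10:1) were exposed to one concentration per compound immediately after infection for 12 h at 37 °C, 5% CO2. After washing, cultures were kept 10 days with fresh medium every 48 h. Every 48 h, % infected cells and amastigotes per infected cell (200 Giemsa-stained cells) and medium trypomastigotes (Neubauer) were scored. Means of three experiments.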

[13] = Genotoxicity in Salmonella typhimurium TA100 at 0.03 to 2.25 ug/plate incubated for 48 hrs in absence of liver S9 fraction by Ames test; assay type: toxicity; details: salmonella enterica subsp. enterica serovar typhimurium, s9, 48 h; in short: as §3
Trypanosoma cruzi [14] = assay: Antitrypanosomal activity against Trypanosoma cruzi Arequipa trypomastigotes infected in BALB/c mouse assessed as reduction in parasitemia level in lung measured during acute phase (days 0 to 40 post infection) at 100 mg/kg, po dosed on alternating days (7 to 15 days post infection) by PCR analysis; assay type: functional, organism-based
[15] = Genotoxicity in Salmonella typhimurium TA1535 at 0.03 to 2.25 ug/plate incubated for 48 hrs in presence of liver S9 fraction by Ames test; assay type: toxicity, subcellular; details: salmonella enterica subsp. enterica serovar typhimurium, s9, 48 h; in short: as §3
[16] = Genotoxicity in Salmonella typhimurium TA98 at 0.03 to 2.25 ug/plate incubated for 48 hrs in absence of liver S9 fraction by Ames test; assay type: toxicity; details: salmonella enterica subsp. enterica serovar typhimurium, s9, 48 h; in short: as §3
Trypanosoma cruzi [17] = assay: Antitrypanosomal activity against Trypanosoma cruzi Arequipa trypomastigotes infected in BALB/c mouse assessed as reduction in splenomegaly by measuring weight percent of spleens […] at 100 mg/kg, po dosed on alternating days (7 to 15 days post infection) by PCR analysis (reference value: 1.603%); assay type: functional
[18] = Inhibition of Trypanosoma cruzi Arequipa Fe-SOD by NBT dye based spectrophotometry; in short: as §5
Trypanosoma cruzi [19] = assay: as §1, with “infection) at 50 to 100 mg/kg,” for “infection) at 100 mg/kg,”; assay type: functional, organism-based; details: dose 50-100 mg/kg
Trypanosoma cruzi [20] = assay: Antitrypanosomal activity against Trypanosoma cruzi Arequipa trypomastigotes infected in BALB/c mouse assessed as reduction in parasitemia level in brain measured during acute phase (days 0 to 40 post infection) at 100 mg/kg, po dosed on alternating days (7 to 15 days post infection) by PCR analysis; assay type: functional, organism-based
Trypanosoma cruzi [21] = assay: Antitrypanosomal activity against Trypanosoma cruzi Arequipa trypomastigotes infected in BALB/c mouse assessed as reduction in splenomegaly by measuring weight percent of spleens […] at 50 mg/kg, po dosed on alternating days (7 to 15 days post infection) by PCR analysis (reference value: 1.603%); assay type: functional; design: scale not given: the % may be the effect or the level left
Trypanosoma cruzi [22] = assay: as §1, with “stomach” for “heart”; assay type: functional, organism-based
Trypanosoma cruzi [23] = assay: Antitrypanosomal activity against Trypanosoma cruzi SN3 trypomastigote froms infected in mouse blood incubated for 24 hrs by Neubauer chamber based assay; assay type: functional, organism-based; in short: as §4
Trypanosoma cruzi [24] = assay: Antitrypanosomal activity against Trypanosoma cruzi Arequipa trypomastigotes infected in BALB/c mouse assessed as parasitemia re-activation level measured during chronic phase ( day 90 post infection) at 100 mg/kg, po dosed on alternating days (7 to 15 days post infection) relative to acute phase infection (reference value: […]%); assay type: functional
Vero = assay: Cytotoxicity in African green monkey Vero cells incubated for 72 hrs; assay type: cell-based; details: Chlorocebus sabaeus

Structure (SMILES) | IC50 (Trypanosoma cruzi [1]) | Activity (Trypanosoma cruzi [2]) | IC50 (Trypanosoma cruzi [3]) | Activity [4] | Activity (Trypanosoma cruzi [5]) | IC50 (Trypanosoma cruzi [6]) | IC50 (Trypanosoma cruzi [7]) | IC50 (Trypanosoma cruzi [8]) | Activity (Trypanosoma cruzi [9]) | inhibition [10] | Activity [11] | inhibition (INH) (Trypanosoma cruzi [12]) | Activity [13] | Activity (Trypanosoma cruzi [14]) | Activity [15] | Activity [16] | Spleen weight percent (Trypanosoma cruzi [17]) | IC50 [18] | Activity (Trypanosoma cruzi [19]) | Activity (Trypanosoma cruzi [20]) | also measured
O=C(CCN1CCN(c2ccc(F)cc2)CC1)c1csc2ccc(F)cc12 | 0.4 µM | Active | 4.9 µM | Non-Toxic | Active | 12.7 µM | 7.9 µM | 0.3 µM | Active | inactive | Non-Toxic | 49% | Non-Toxic | Active | Non-Toxic | Non-Toxic | 0.825% | 16.8 µM | Active | Active | Activity (Trypanosoma cruzi [21]): 1.061%; Activity (Trypanosoma cruzi [22]): Active; IC50 (Trypanosoma cruzi [23]): 5.1 µM; Activity (Trypanosoma cruzi [24]): 0%; IC50 (Vero): 759 µM
O=C(CCN1CCN(c2ccc(C(F)(F)F)cc2)CC1)c1csc2ccc(F)cc12 | 14 µM | Active | 25.8 µM | Non-Toxic | Active | 27.9 µM | 8.7 µM | 13.9 µM | Active | inactive | Non-Toxic | 64% | Non-Toxic | Active | Non-Toxic | Non-Toxic | 1.041% | 102 µM | Active | Active | Activity (Trypanosoma cruzi [21]): 1.621%; Activity (Trypanosoma cruzi [22]): Active; IC50 (Trypanosoma cruzi [23]): 6.6 µM; Activity (Trypanosoma cruzi [24]): 0%; IC50 (Vero): 896 µM
